Experimental data from different studies.
Compare with care: the assays were run in different laboratories.
Target: Activin receptor type-1 (ACVR1, Homo sapiens, UniProt Q04771)
One construct used (Q04771 1-509): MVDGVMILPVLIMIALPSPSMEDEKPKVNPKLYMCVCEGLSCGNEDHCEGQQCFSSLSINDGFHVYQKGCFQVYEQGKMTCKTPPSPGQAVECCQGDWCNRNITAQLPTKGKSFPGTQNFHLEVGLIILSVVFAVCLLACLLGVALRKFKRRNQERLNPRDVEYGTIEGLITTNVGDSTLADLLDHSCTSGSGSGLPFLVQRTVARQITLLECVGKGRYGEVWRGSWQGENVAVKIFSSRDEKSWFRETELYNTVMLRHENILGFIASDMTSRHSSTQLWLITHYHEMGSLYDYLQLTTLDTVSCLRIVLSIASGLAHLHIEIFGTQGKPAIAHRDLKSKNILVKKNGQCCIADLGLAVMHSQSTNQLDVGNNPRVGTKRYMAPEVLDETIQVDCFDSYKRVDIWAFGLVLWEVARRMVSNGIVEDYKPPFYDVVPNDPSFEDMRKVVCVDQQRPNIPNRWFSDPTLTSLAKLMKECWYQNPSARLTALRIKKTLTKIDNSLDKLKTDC

Compound	assay	setting	endpoint	result
CCC1(CC)NC(=O)c2c(c3ccc(Cl)c(Cl)c3n2C)C1C#N (stereo not drawn)	thermal stability, DSF	10 µM	ΔTm	0.2 °C
Oc1cccc(-c2nc(N3CCOCC3)c3oc4ncccc4c3n2)c1	cell-free assay	0.5 µM	remaining signal	105%
Nc1ncnc2occ(-c3ccc(NC(=O)Nc4cc(C(F)(F)F)ccc4F)cc3)c12	cell-free assay	20 µM	remaining signal	72%
Cc1cc(NC(=O)c2cccc3cc(-c4cccc5[nH]nc(N)c45)ccc23)ccc1F	enzyme activity, inhibitor	0.1 µM	activity vs control	105%
Cc1c(NC(=O)c2cc(C(N)=O)nc3cc(F)ccc23)c(C(F)(F)F)nn1Cc1ccc(C#N)cc1	cell-free assay, competition with immobilised ligand	1 µM	remaining binding	87%
COc1cc2c(N3CCN(C(=O)Nc4ccc(OC(C)C)cc4)CC3)ncnc2cc1OCCCN1CCCCC1	cell-free assay	0.5 µM	remaining signal	145%
CCOc1cc(-c2nncn2C)ccc1Nc1ncc2cc(C)nc(NCC(C)(C)C)c2n1	cell-free assay, TR-FRET	1 µM	inhibition	≤ 15%
CN1CCN(c2cnc3c(C4CCN(C(=O)c5ccc(OC(F)(F)F)cc5N)CC4)ncnc3c2)CC1	cell-free assay, competition with immobilised ligand	1 µM	remaining binding	100%
Clc1ccc(Nc2nnc(Cc3ccncc3)c3ccccc23)cc1	cell-free assay	0.5 µM	remaining signal	96.1%
Cn1cc(Cl)c2c(Oc3c(F)cc(Nc4cc(Cl)nc(N)n4)cc3F)ccnc21	cell-free assay, competition with immobilised ligand	0.1 µM	remaining binding	85%
Cn1c2c(c3ccc(Cl)c(Cl)c31)C(C#N)C1(CCOCC1)NC2=O (stereo not drawn)	thermal stability, DSF	10 µM	ΔTm	0.1 °C
CC(C)(C)c1nc(-c2cccc(NS(=O)(=O)c3c(F)cccc3F)c2F)c(-c2ccnc(N)n2)s1	enzyme activity, inhibitor, radiometric	1 µM	remaining activity	47%
Cn1c2c(c3ccc(Cl)c(Cl)c31)C(C#N)C1(CCCC1)NC2=O (stereo not drawn)	thermal stability, DSF	10 µM	ΔTm	-0.2 °C
COc1cccc(CNC(=O)c2nc3scc(COCc4ccc(C(=O)O)cc4)c3c(=O)[nH]2)c1	cell-free assay, competition with immobilised ligand	1 µM	remaining binding	94.3%
N#CC1c2c([nH]c3c(Cl)c(Cl)ccc23)C(=O)NC12CCCCC2 (racemic)	thermal stability, DSF	10 µM	ΔTm	0.1 °C
O=C(NS(=O)(=O)c1ccc(NCC2CCOCC2)c([N+](=O)[O-])c1)c1ccc(N2CCN(Cc3ccc(C(F)(F)F)cc3-c3ccc(Cl)cc3)CC2)cc1Oc1cnc2[nH]ccc2c1	cell-free assay, competition with immobilised ligand	1 µM	remaining binding	89%
Cc1sc(C(=O)NC2COC2)cc1-n1cc(NC(=O)Nc2c(F)cccc2Cl)cn1	enzyme activity, inhibitor	10 µM	remaining activity	108%
CC(=O)C1=C(C)N(c2cccc(C(F)(F)F)c2)C(=O)N[C@@H]1c1ccc(C#N)nc1	cell-free assay, competition with immobilised ligand	1 µM	remaining binding	74.5%
N#CCCc1ccc2c(c1)-c1[nH]c3ccc([N+](=O)[O-])cc3c1CC(=O)N2	cell-free assay	0.5 µM	remaining signal	58.8%
Cn1c2c(Cl)c(Cl)ccc2c2cn[nH]c(=O)c21	thermal stability, DSF	10 µM	ΔTm	3.3 °C
COc1cc(Cl)c(C(=O)N[C@@H](CN[C@H]2CC[C@@H](N)CC2)Cc2ccc(C#N)cc2)cc1-c1ccc(CN[C@H](C)c2ccc(C)cc2)o1	enzyme activity, inhibitor	1 µM	remaining activity	89%
